Data published in ChEMBL document CHEMBL1126312, “Synthesis and evaluation of 3-substituted 17-methylmorphinan analogs as potential anticonvulsant agents” (J Med Chem, 1992).
The source made the active and inactive calls. The rule behind the calls is not given here.

Legend:
[1] = target: T1, Glutamate [NMDA] receptor (Homo sapiens) (UniProt Q05586+Q12879+Q13224+O15399+O60391+Q14957+Q8TCU5); conditions: Cavia porcellus; 10e-5 M
[2] = target: T2, Glutamate NMDA receptor (Rattus norvegicus) (UniProt P35439+Q00959+Q00960+Q00961+Q62645+Q8VHN2+Q9R1M7); conditions: 10e-5 M
[3] = target: T1, Glutamate [NMDA] receptor (Homo sapiens); conditions: Cavia porcellus; Plasma; 10e-5 M
Rattus norvegicus [4] = test: Anticonvulsant activity in rat supramaximal electroshock (MES) test expressed as % rats protected at a dose of 2.5-50 mg/kg.; type: functional
In short: (§1)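 Rats were given the compound sc in freshly diluted normal saline (DMSO or HCl-assisted dissolution for some compounds) at 1-2 mL/kg. Vehicle-injected controls were run. Rats were tested at 30 min after injection. The read-out is the % of rats protected from convulsion in the MES test at the stated doses, with n = 10 rats.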

[5] = target: T1, Glutamate [NMDA] receptor (Homo sapiens); test: Binding affinity against dextromethorpin binding site associated with N-methyl-D-aspartate glutamate receptor from guinea pig microsomal pellet P3 determined using [3H]1 as radioligand.; conditions: Cavia porcellus; target entry is the homologue from another species; concentration not given here
In short: (§2)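 Guinea pig brain microsomal P3 fraction (100000g, 60 min pellet) was used in Tris-HCl pH 7.4. [3H]dextromethorphan at 5 nM final was incubated with ~0.5 mg tissue for 20 min at 23 °C, with displacer at 10^-9–10^-5 M. Nonspecific binding was defined with 100 µM unlabelled ligand. Samples were filtered on GF/B in cold Tris/choline chloride/Triton buffer and counted.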

[6] = target: T2, Glutamate NMDA receptor (Rattus norvegicus); test: Binding affinity against dextromethorpin binding site associated with N-methyl-D-aspartate glutamate receptor from rat brain determined using [3H]1 as radioligand.; conditions: concentration not given here
In short: (§3)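 Rat brain membranes were the 100000g pellet of the 1000g supernatant, in 50 mM Tris-HCl pH 7.4. [3H]dextromethorphan (5 nM final) was incubated with ~0.3 mg membranes for 20 min at 23 °C, with displacer at 10^-9–10^-5 M. Nonspecific binding was defined with 100 µM unlabelled ligand. Samples were filtered on GF/B in cold Tris/choline chloride/Triton wash and counted by scintillation.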

[7] = target: T2, Glutamate NMDA receptor (Rattus norvegicus); test: (§4) Binding affinity against glycine binding site associated with N-methyl-D-aspartate glutamate receptor from rat synaptic plasma membrane(SPM) determined using [3H]glycine as radioligand.;NA = No effect
[8] = target: T1, Glutamate [NMDA] receptor (Homo sapiens); test: (§5) Binding affinity against dextromethorpin binding site associated with N-methyl-D-aspartate glutamate receptor from guinea pig mitochondrial pellet P2 determined using [3H]1 as radioligand.; type: functional; conditions: Cavia porcellus; target entry is the homologue from another species; concentration not given here
In short: (§6)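 Guinea pig brain crude mitochondrial P2 fraction (11500g pellet, De Robertis-based) was used in Tris-HCl pH 7.4. [3H]dextromethorphan at 5 nM final was incubated with ~0.3 mg tissue for 20 min at 23 °C, with displacer at 10^-9–10^-5 M. Nonspecific binding was defined with 100 µM unlabelled ligand. Samples were filtered on GF/B and counted by scintillation.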

Glutamate NMDA receptor [9] = test: Binding affinity against dextromethorpin binding site of N-methyl-D-aspartate glutamate receptor from rat brain using [3H]1
In short: as §3

[10] = target: Glutamate [NMDA] receptor; test: as §5; type: protein-complex assay, Cavia porcellus
In short: as §6

[11] = target: T2, Glutamate NMDA receptor (Rattus norvegicus); test: (§7) Binding affinity against PCP binding site associated with N-methyl-D-aspartate glutamate receptor from rat synaptic plasma membrane(SPM) determined using [3H]TCP as radioligand.
In short: (§8)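 Crude rat brain synaptic plasma membranes (cerebellum removed, extensively washed) were used in 5 mM Tris-HCl pH 7.4. [3H]TCP at 5 nM final was incubated with ~0.2 mg membranes for 60 min at 23 °C. Nonspecific binding was defined with cold phencyclidine. Samples were filtered on GF/B pre-soaked in 0.5% PEI, washed with 5 mM Tris pH 7.7 and counted.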

Glutamate NMDA receptor [12] = test: Binding affinity against glycine binding site of N-methyl-D-aspartate glutamate receptor from rat synaptic plasma membrane(SPM) using [3H]glycine; NA = No effect
Rattus norvegicus [13] = test: Anticonvulsant activity in rat supramaximal electroshock (MES) test expressed as % rats protected at a dose of 40 mg/kg.; type: functional
In short: as §1

[14] = target: Glutamate [NMDA] receptor; test: Inhibition of [3H]1 binding to dextromethorpin binding site of guinea pig microsomal pellet P3 N-methyl-D-aspartate glutamate receptor; design: species or system Cavia porcellus
In short: as §2

Glutamate NMDA receptor [15] = test: as §4
Rattus norvegicus [16] = test: Anticonvulsant activity in rat supramaximal electroshock (MES) test expressed as % rats protected at a dose of 2.5-10 mg/kg.; type: functional
In short: as §1

Rattus norvegicus [17] = test: Anticonvulsant activity in rat supramaximal electroshock (MES) test within a dose range of 15-60 mg/kg.; type: functional
In short: (§9)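 The compound was given sc in freshly diluted normal saline at 1-2 mL/kg across the stated dose range, with vehicle-injected controls. MES protection was scored 30 min post-dose, with n = 10 rats. ED50 was derived from the dose-response and reported with 95% confidence limits, in mg/kg and µmol/kg.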

Rattus norvegicus [18] = test: Anticonvulsant activity in rat supramaximal electroshock (MES) test within a dose range of 15-60 mg/kg administered subcutaneously; type: functional; conditions: sc
In short: as §9

Glutamate NMDA receptor [19] = test: as §7
In short: as §8

[20] = target: Glutamate [NMDA] receptor; test: Binding affinity against dextromethorpin binding site associated with N-methyl-D-aspartate glutamate receptor from guinea pig mitochondriall pellet P2 determined using [3H]1 as radioligand.; type: protein-complex assay, Cavia porcellus
In short: as §6

Rattus norvegicus [21] = test: Anticonvulsant activity was determined in rat supramaximal electroshock (MES) test within a dose range of 15-60 mg/kg after (sc) administration; type: functional
In short: as §9

Rattus norvegicus [22] = test: Anticonvulsant activity in rat supramaximal electroshock (MES) test expressed as % rats protected at a dose of 12.5-50 mg/kg.; type: functional
In short: as §1

Rattus norvegicus [23] = test: Anticonvulsant activity in rat supramaximal electroshock (MES) test expressed as % rats protected at a dose of 25-50 mg/kg.; type: functional
In short: as §1

[24] = target: T2, Glutamate NMDA receptor (Rattus norvegicus); test: Binding affinity against PCP binding site associated with N-methyl-D-aspartate glutamate receptor from rat synaptic plasma membrane(SPM) determined using [3H]TCP as radioligand.;NA = No effect; conditions: concentration not given here
In short: as §8

Rattus norvegicus [25] = test: Anticonvulsant activity in rat supramaximal electroshock (MES) test expressed as % rats protected at a dose of 1.25-10 mg/kg.; type: functional
In short: as §1

Rattus norvegicus [26] = test: Anticonvulsant activity in rat supramaximal electroshock (MES) test expressed as % rats protected at a dose of 15-60 mg/kg.; type: functional
In short: as §1

Rattus norvegicus [27] = test: Anticonvulsant activity in rat supramaximal electroshock (MES) test expressed as % rats protected at a dose of 25-100 mg/kg.; type: functional
In short: as §1

Rattus norvegicus [28] = test: Anticonvulsant activity in rat supramaximal electroshock (MES) test expressed as % rats protected at a dose of 5-40 mg/kg.; type: functional
In short: as §1

[29] = target: T2, Glutamate NMDA receptor (Rattus norvegicus); test: Binding affinity against PCP binding site associated with N-methyl-D-aspartate glutamate receptor from rat synaptic plasma membrane(SPM) determined using [3H]TCP as radioligand; conditions: concentration not given here
In short: as §8

Rattus norvegicus [30] = test: Anticonvulsant activity in rat supramaximal electroshock (MES) test expressed as % rats protected at a dose of 10 and 25 mg/kg.; type: functional
In short: as §1

[31] = target: T2, Glutamate NMDA receptor (Rattus norvegicus); test: as §7; conditions: concentration not given here
In short: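 Rat brain (minus cerebellum) crude synaptic plasma membranes, washed repeatedly in 5 mM Tris-HCl pH 7.4; about 0.2 mg incubated with 5 nM [3H]TCP for 60 min at 23 °C, 0.5 mL final volume. Displacers tested at 10^-9–10^-5 M; cold PCP defines nonspecific binding. Bound ligand collected by filtration on PEI-soaked GF/B filters and counted by scintillation.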

Rattus norvegicus [32] = test: Anticonvulsant activity in rat supramaximal electroshock (MES) test expressed as % rats protected at a dose of 50 mg/kg.; type: functional
In short: as §1

[33] = target: Glutamate [NMDA] receptor; test: Binding affinity against dextromethorpin binding site associated with N-methyl-D-aspartate glutamate receptor from guinea pig microsomal pellet (P3) using [3H]1 as radioligand.; design: species or system Cavia porcellus
In short: as §2

Glutamate NMDA receptor [34] = test: Binding affinity against glycine binding site associated with N-methyl-D-aspartate glutamate receptor from rat synaptic plasma membrane using [3H]glycine as radioligand.
Glutamate NMDA receptor [35] = test: Binding affinity against dextromethorpin binding site associated with N-methyl-D-aspartate glutamate receptor from rat brain using [3H]1 as radioligand.
In short: as §3

C[C@]12N[C@H](Cc3ccccc31)c1ccccc12
inhibition [1]: 19%
inhibition [2]: 42%
inhibition [3]: 20%

CN1CCC23CCCCC2C1Cc1ccc(Oc2nc(-c4ccccc4)nc4ccccc24)cc13 (centres undefined)
Protection (Rattus norvegicus [4]): 10%
inhibition [5]: 50%
inhibition [6]: 19%
inhibition [7]: inactive
inhibition [8]: 25%

CN(C)c1ccc2c(c1)C13CCCCC1C(C2)N(C)CC3 (centres undefined)
IC50 (Glutamate NMDA receptor [9]): 4.4 µM
IC50 [10]: 0.68 µM
inhibition [11]: 45 µM
IC50 (Glutamate NMDA receptor [12]): Not Active
Protection (Rattus norvegicus [13]): 40%
IC50 [14]: 1.1 µM

CN1CC[C@]23CCCC[C@H]2[C@H]1Cc1ccc(O)cc13 [LEVORPHANOL]
IC50 (Glutamate NMDA receptor [9]): 7.7 µM
IC50 (Glutamate NMDA receptor [15]): Not Active
Protection (Rattus norvegicus [16]): 90%
ED50 (Rattus norvegicus [17]): 12 µmol/kg
ED50 (Rattus norvegicus [18]): 5 mg/kg
IC50 (Glutamate NMDA receptor [19]): 1.2 µM
IC50 [20]: 2.5 µM
IC50 [14]: 2.7 µM

CN1CCC23CCCCC2C1Cc1ccc(N)cc13 (centres undefined)
ED50 (Rattus norvegicus [21]): 25 mg/kg
ED50 (Rattus norvegicus [17]): 76 µmol/kg
IC50 (Glutamate NMDA receptor [19]): 7.8 µM
inhibition [6]: 45%
IC50 [10]: 6.4 µM
IC50 (Glutamate NMDA receptor [12]): Not Active
Protection (Rattus norvegicus [22]): 100%
IC50 [14]: 4.4 µM

CN1CCC23CCCCC2C1Cc1ccc(N=C=S)cc13 (centres undefined)
IC50 (Glutamate NMDA receptor [9]): 1.5 µM
IC50 [10]: 0.44 µM
Protection (Rattus norvegicus [23]): 0%
inhibition ([11]; concentration not given here): 60%
IC50 (Glutamate NMDA receptor [12]): Not Active
IC50 [14]: 0.17 µM

CC(C)Oc1ccc2c(c1)C13CCCCC1C(C2)N(C)CC3 (centres undefined)
IC50 (Glutamate NMDA receptor [9]): 0.88 µM
ED50 (Rattus norvegicus [17]): 9.4 µmol/kg
ED50 (Rattus norvegicus [18]): 3.9 mg/kg
IC50 [10]: 0.15 µM
IC50 (Glutamate NMDA receptor [12]): Not Active
inhibition [24]: 59%
Protection (Rattus norvegicus [25]): 90%
IC50 [14]: 0.12 µM

c1ccc(C2(N3CCCCC3)CCCCC2)cc1 [PHENCYCLIDINE]
IC50 (Glutamate NMDA receptor [19]): 0.18 µM

COc1ccc2c(c1)C13CCCCC1C(C2)N(C)CC3 (stereo not drawn) [RACEMETHORPHAN]
Protection (Rattus norvegicus [26]): 70%
ED50 (Rattus norvegicus [17]): 109 µmol/kg
ED50 (Rattus norvegicus [18]): 38 mg/kg
IC50 [10]: 0.24 µM
IC50 (Glutamate NMDA receptor [12]): Not Active
IC50 [14]: 0.49 µM

CN1CCC23CCCCC2C1Cc1ccccc13 (centres undefined)
IC50 (Glutamate NMDA receptor [9]): 1.3 µM
Protection (Rattus norvegicus [27]): 0%
IC50 [10]: 1.7 µM
inhibition ([11]; concentration not given here): 53%
IC50 (Glutamate NMDA receptor [12]): Not Active
IC50 [14]: 1 µM

CNc1ccc2c(c1)C13CCCCC1C(C2)N(C)CC3 (centres undefined)
IC50 (Glutamate NMDA receptor [9]): 3.6 µM
Protection (Rattus norvegicus [27]): 0%
IC50 [10]: 0.48 µM
inhibition ([11]; concentration not given here): 43%
IC50 (Glutamate NMDA receptor [12]): Not Active
IC50 [14]: 1.3 µM

CCCCOc1ccc2c(c1)C13CCCCC1C(C2)N(C)CC3 (centres undefined)
IC50 (Glutamate NMDA receptor [9]): 1.5 µM
Protection (Rattus norvegicus [28]): 40%
inhibition [29]: 58%
IC50 [10]: 0.16 µM
IC50 (Glutamate NMDA receptor [12]): Not Active
IC50 [14]: 0.1 µM

CCOc1ccc2c(c1)C13CCCCC1C(C2)N(C)CC3 (centres undefined)
IC50 (Glutamate NMDA receptor [9]): 0.42 µM
Protection (Rattus norvegicus [30]): 90%
ED50 (Rattus norvegicus [17]): 17.4 µmol/kg
ED50 (Rattus norvegicus [18]): 5.6 mg/kg
inhibition [29]: 75%
IC50 [10]: 0.09 µM
IC50 (Glutamate NMDA receptor [12]): Not Active
IC50 [14]: 0.13 µM

CN(C)CCCN1c2ccccc2Sc2ccc(Cl)cc21 [CHLORPROMAZINE]
IC50 (Glutamate NMDA receptor [9]): 1.3 µM
IC50 [10]: 1.1 µM
inhibition [31]: 25%
IC50 (Glutamate NMDA receptor [12]): Not Active
IC50 [14]: 0.6 µM

CN1CCC23CCCCC2C1Cc1ccc(OCc2ccccc2)cc13 (centres undefined)
Protection (Rattus norvegicus [32]): 30%
IC50 [33]: 0.15 µM
IC50 (Glutamate NMDA receptor [34]): Not Active
IC50 [10]: 0.27 µM
inhibition ([11]; concentration not given here): 39%
IC50 (Glutamate NMDA receptor [35]): 3.1 µM

CN1CCC23CCCCC2C1Cc1ccc(Cl)cc13 (centres undefined)
IC50 (Glutamate NMDA receptor [9]): 1.1 µM
IC50 (Glutamate NMDA receptor [19]): 5.5 µM
IC50 [10]: 0.37 µM
Protection (Rattus norvegicus [23]): 10%
IC50 (Glutamate NMDA receptor [12]): Not Active
IC50 [14]: 0.21 µM
